Source: PubChem BioAssay (several laboratories)
Only some compounds are listed: those with a hit (about 4.2% of all), similar ones and a draw of the others.
CHOP UPR activ: activators of apoptotic arm of unfolded protein response (CHOP); CHO-CHOP luciferase reporter, UPR activation, luminescence; percent of tunicamycin response over DMSO baseline; activation, % at 10 µM; actives 0.34% (n = 330,000);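 active means at 10 µM dose, activation of 40% or more, normalized to positive control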;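 further: 100% = tunicamycin at 10 µg/mL and 0% = DMSO alone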
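Test system: CHO-CHOP cells, stable luciferase reporter of PERK-eIF2a-CHOP signalling | Quantity: 500 CHO-CHOP cells per well | Buffer or medium: F12 plus 10% serum | Compound dosing: 10 µM single point, 0.5% DMSO | Schedule: 6 h compound treatment, 37 °C | Signal: Luciferase luminescence | Control set: Tunicamycin high control, DMSO low control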
CHOP inh: inhibitors of CHOP induction in ER stress response | CHO-K1 CHOP-promoter luciferase, tunicamycin-induced, 15-18 h | AID 2732 | inhibition, % at 10 µM | actives 3.8% (n = 220,000);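 active means compounds that reduced the stress-induced luciferase reporter signal by more than about 70% of percent inhibition, limit read from the data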;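 further: 0% = tunicamycin plus vehicle and 100% = wells without tunicamycin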
Lipid droplet: modulators of hepatic lipid droplet formation | actives 0.4% (n = 240,000) | AML12 mouse hepatocytes, oleate lipid droplets, BODIPY imaging | inhibition, % at 6.5 µM;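 active means lipid droplet intensity inhibited by at least 50%, with more than 500 cells counted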
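System: AML12 hepatocytes (mouse). Probe or stimulus: oleic acid at 100 µM to induce lipid droplet formation. Times: overnight treatment with compound plus oleate. Detection: Image-based BODIPY and DAPI two-channel analysis. Evaluation: percent inhibition of filter-corrected integrated lipid droplet intensity per well.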
TMEM16A act: activates or potentiates the mouse TMEM16A chloride channel | HEK293 TMEM16A/YFP-H148Q/I152L, iodide quench fluorescence; stronger effect = lower value | B-score at 10 µM | actives 0.3% (n = 340,000) | AID 623877;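 active means fluorescence-ratio B-score plate-corrected deviation score at least 3 library SD below zero, with starting fluorescence score within 5 deviations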;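 further: channel opened by trigger with iodide after compound preincubation; score built on the fluorescence ratio of max minus min over baseline; more negative score means more quench and so TMEM16A activation or potentiation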
Target sequence (Q8BHY3 whole entry, looked up): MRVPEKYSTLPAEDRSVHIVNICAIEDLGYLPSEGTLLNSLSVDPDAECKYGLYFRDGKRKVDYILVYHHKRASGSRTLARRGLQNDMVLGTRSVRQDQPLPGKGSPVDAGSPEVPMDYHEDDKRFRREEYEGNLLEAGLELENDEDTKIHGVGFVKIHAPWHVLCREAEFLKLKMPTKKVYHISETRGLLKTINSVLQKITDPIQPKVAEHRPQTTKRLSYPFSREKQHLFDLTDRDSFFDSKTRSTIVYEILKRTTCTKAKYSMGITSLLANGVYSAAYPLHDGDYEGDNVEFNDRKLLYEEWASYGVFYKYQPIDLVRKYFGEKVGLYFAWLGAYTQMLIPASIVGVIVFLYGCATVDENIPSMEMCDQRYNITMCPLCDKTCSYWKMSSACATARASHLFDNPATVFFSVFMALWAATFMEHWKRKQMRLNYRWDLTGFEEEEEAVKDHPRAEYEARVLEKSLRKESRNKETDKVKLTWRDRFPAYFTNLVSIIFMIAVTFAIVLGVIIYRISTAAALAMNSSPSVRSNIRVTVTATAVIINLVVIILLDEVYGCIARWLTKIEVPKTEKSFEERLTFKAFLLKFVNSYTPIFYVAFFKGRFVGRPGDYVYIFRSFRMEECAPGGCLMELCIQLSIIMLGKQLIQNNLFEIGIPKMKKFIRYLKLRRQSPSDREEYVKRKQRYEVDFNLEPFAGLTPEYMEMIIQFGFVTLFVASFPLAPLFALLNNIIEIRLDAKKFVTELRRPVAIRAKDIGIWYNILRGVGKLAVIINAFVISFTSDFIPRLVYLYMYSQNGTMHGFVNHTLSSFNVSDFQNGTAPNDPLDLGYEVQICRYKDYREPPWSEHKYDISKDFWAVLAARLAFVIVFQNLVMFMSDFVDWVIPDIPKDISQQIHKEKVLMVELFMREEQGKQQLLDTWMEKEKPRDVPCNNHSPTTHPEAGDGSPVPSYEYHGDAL
ANO1 block: inhibitors of mouse TMEM16A calcium-activated chloride channel | Q8BHY3 | HEK293 TMEM16A/YFP iodide influx fluorescence, ionomycin | normalized B-score (activity score, 25-100; higher = stronger inhibition) at 10 µM | actives 1.2% (n = 310,000);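 active means ratio plate-corrected score three or more library SD toward inhibition, starting fluorescence score within five deviations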;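 further: score derived from kinetic fluorescence span divided by baseline fluorescence per well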
UPR XBP1 act: adaptive UPR (XBP1) activation | AID 463104 | actives 0.33% (n = 330,000) | CHO-XBP1 luciferase reporter, IRE1-XBP1 UPR activation, luminescence; percent of tunicamycin response, DMSO as zero | activation, % at 20 µM;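 active means versus positive control, 20 µM dose yields 30% or more activation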;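 further: 100% = tunicamycin at 10 µg/mL and 0% = DMSO only wells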
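Assay system: CHO-XBP1 luciferase reporter cells; Schedule: 6 h treatment, 37 °C; Detection: glow luminescence from Steady-Glo reagent; Benchmarks: high control tunicamycin 10 µg/mL final, low control DMSO vehicle only.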
UPR CHOP confirm: confirmation of apoptotic unfolded protein response (CHOP) activators; shares compounds with CHOP UPR activ; AID 463112; CHO-CHOP cells, CHOP-luciferase reporter luminescence; percent of tunicamycin response, DMSO as zero; activation, % at 10 µM; actives 64% (n = 1,000); in the data active means activation above about 33%;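 further: 0% = DMSO wells and 100% = tunicamycin 10 µg/mL wells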
* marks the source's active call; other numbers are inactive results; i = inactive; . = no result given.

SMILES	CHOP UPR activ	CHOP inh	Lipid droplet	TMEM16A act	ANO1 block	UPR XBP1 act	UPR CHOP confirm
Cc1ccsc1C(=O)N(CC(C)C)c1c(N)n(Cc2ccccc2)c(=O)[nH]c1=O	-2	.	5	i	i	-5	.
Cn1nnnc1Sc1ncnc2scc(-c3ccc([N+](=O)[O-])cc3)c12	93*	.	.	i	.	-4	105*
CCOC(=O)c1oc2ccc(S(=O)(=O)n3nc(-c4ccc(Cl)cc4)cc3N)cc2c1C	-1	34	.	i	i	1	.
Nc1nc(Nc2ccccc2)nc(NCc2ccccc2)c1[N+](=O)[O-]	0	26	-1	i	i	5	.
O=C(Nc1scc(-c2ccc(Br)cc2)c1C(=O)O)c1ccccc1F	56*	.	.	i	i	5	5
CS(=O)(=O)N(Cc1ccc(Cl)cc1)c1ccc(C(=O)NCc2ccccn2)cc1	0	10	-25	i	i	-3	.
COc1ccc(CCc2nnc(CCC(=O)N(C)Cc3ccncc3C)o2)cc1	3	0	-3	i	i	-2	.
NCC1OC(O[C@@H]2[C@H](O)C(OC3C(O)C(N)CC(N)C3OC3OC(CO)C(O)C(O)C3N)O[C@@H]2CO)C(N)C(O)C1O (stereo not given in full)	.	-3	.	.	.	.	.
CCCOc1ccc(-c2c(=O)n(OCc3ccc([N+](=O)[O-])cc3)c3ccccc3[n+]2[O-])cc1	1	30	-4	i	i	10	.
Cc1ccc(C)c(C(=O)CCC(=O)OCn2nnc3ccccc3c2=O)c1	0	.	.	i	.	0	.
Cc1ccc(SCCNC(=S)Nc2cc(C)ccc2C)cc1	0	53	12	i	i	-2	.
C/C(=N\NC(=O)c1cccc(Br)c1)c1ccccn1	535*	.	-97	i	i	7	449*
CSc1nc(-c2ccc(C)cc2)nc(C(Cl)Cl)n1	52*	65	.	i	i	12	6
Cc1cc(C(=O)CCl)c(C)n1CCc1ccc(F)cc1	179*	-407	15	i	i	8	195*
c1ccc(CN2CCN(c3nc(-c4ccccn4)nc4ccccc34)CC2)cc1	82*	-24	.	i	i	13	4
CC(Oc1ccccc1F)C(=O)NNC(=O)CCNC(=O)c1ccccc1Cl (stereo not given)	1	.	-6	i	i	1	.
C/C(=N\NC(=O)C(c1ccccc1)c1ccccc1)c1ccccn1	80*	53	-47	i	i	-1	51*
COc1ccccc1NC(=O)c1cnc(SCC(=O)NCC2CCCO2)n(C)c1=O (stereo not given)	57*	.	.	i	i	-2	34*
NC(=O)c1ccccc1OCc1nnc(-c2ccccc2Br)o1	4	.	11	i	i	7	.
C/C(=N\NC(=O)c1cc(Br)ccc1O)c1ccccn1	213*	.	-4	i	i	3	223*
Cc1ccc(C(C(=O)NCc2ccco2)N(C(=O)Cc2cccs2)c2cccnc2)cc1 (stereo not given)	0	-11	-10	i	i	-1	.
Cc1nc(N/N=C\c2ccc3c(c2)OCO3)sc1C	7	.	-12	i	i	-1	.
O=Cc1[nH]c2ccccc2c1N(C(=O)CCl)c1ccc([N+](=O)[O-])cc1	55*	29	7	i	25*	3	0
Cc1ccc(/C=C/C(=O)NC2CCCCCCC2)o1	125*	54	1	i	i	4	3
Cc1ccc(-c2nc(NC(=O)c3nn(C)cc3[N+](=O)[O-])sc2C)cc1	100*	-22	-3	i	i	8	59*
SMILES	CHOP UPR activ	CHOP inh	Lipid droplet	TMEM16A act	ANO1 block	UPR XBP1 act	UPR CHOP confirm
O=[N+]([O-])/C=C\c1ccc(N2CCOCC2)cc1	52*	.	.	i	i	-3	126*
O=C(CN(c1cccc(C(F)(F)F)c1)S(=O)(=O)c1ccc(Cl)c([N+](=O)[O-])c1)NCc1ccc(F)cc1	53*	-88	10	i	i	2	50*
Cc1cc(C)cc(NC2=NCC(=O)N2Cc2ccccc2)c1	2	30	-22	i	i	-2	.
O=C(CCl)N1N=C(c2cccs2)CC1c1ccco1 (stereo not given)	59*	106*	-2	i	i	-8	34*
CC(C)Cc1nc(N2CCN(C(=O)C(C)C)CC2)c(C#N)c2c1CCC2	40*	-8	.	i	i	-3	0
Cc1ccc(SC2=C(Sc3ccc(C)cc3)C(=O)c3ccccc3C2=O)cc1	215*	-44	36	i	i	0	2
c1ccc(CCNc2nc(-c3ccccn3)nc3ccccc23)cc1	44*	81*	-98	i	i	14	30
Clc1ccc(-n2nnnc2Sc2ncnc3sccc23)cc1	89*	.	.	i	i	-9	112*
Cc1nn(C)c(C(=O)Sc2cccc(Cl)c2)c1[N+](=O)[O-]	10	61	11	i	i	27	.
O=S(=O)(Nc1cccc(CCc2ccccn2)c1)c1cc(Cl)ccc1Cl	4	14	-27	i	i	1	.
Cc1cc(-c2nn(-c3ccccc3F)cc2CNCCc2cnc[nH]2)c(C)s1	-1	-1	-6	i	i	3	.
CCCCc1nnc(NC(=O)c2ccccc2OCc2c(C)noc2C)s1	0	.	.	i	i	1	.
Oc1ccc(-c2cn3c(n2)SCC3)cc1O	52*	-3	10	i	i	0	2
CCC1=NN(C(=O)c2cccc([N+](=O)[O-])c2)C(O)(c2ccc(C)cc2)C1 (stereo not given)	1	.	.	i	i	0	.
CCOc1ccc(/C=C/[N+](=O)[O-])c2ccccc12	221*	51	.	i	i	-4	-9
CCOC(=O)C(CC(=O)O)NCc1ccco1 (stereo not given)	1	4	-19	i	i	-2	.
O=[N+]([O-])c1cc(-c2nnc(C34CC5CC(CC(C5)C3)C4)o2)cc([N+](=O)[O-])c1	137*	20	.	i	i	8	20
O=C(CCN1C(=O)/C(=C\c2ccccc2F)SC1=S)N1CCCCC1	43*	.	-3	i	i	-6	37*
Cc1cc(C)n(-c2nc3ccccc3nc2Nc2ccc3c(c2)OCO3)n1	1	-11	10	i	i	-1	.
CCN(CC)C(=O)c1cc([N+](=O)[O-])cc2c1-c1ccc([N+](=O)[O-])cc1C2=C(C#N)C#N	169*	-51	0	i	i	8	27
COc1ccc(CCn2c(C)cc(C(=O)CCl)c2C)cc1OC	79*	-146	3	i	i	0	122*
